Source: ChEMBL document CHEMBL1153620 (Eur J Med Chem, 2009)

How the values were obtained:
Rattus norvegicus [1] = assay: Antiinflammatory activity in rat assessed as inhibition of carrageenan-induced paw edema at 10 mg/kg, po; assay type: functional
Method in brief: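 Rats, six per group, received the drug suspended in 1% CMC orally 30 min before carrageenan; one group served as control. Carrageenan was given as 0.05 mL of 1% w/v in 0.9% saline under the plantar aponeurosis of the right hind paw.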

Mus musculus = assay: Analgesic activity in albino mouse inhibition of acetic acid-induced writhing response at 10 mg/kg, po; assay type: functional; design: scale not given: the % may be the effect or the level left
Rattus norvegicus [2] = assay: Gastrointestinal toxicity in albino rat assessed as ulcerogenic indicates at dose 30 mg/kg, po; conditions: in vivo
Gastric mucosa = assay: Inhibition of lipid peroxidation assessed as malondialdehyde level per 100 mg of gastric mucosa isolated from albino rat at dose 30 mg/kg, po
[3] = biological target: T1, Prostaglandin G/H synthase 1 (Ovis aries, UniProt P05979); assay: Inhibition of ovine COX1 by enzyme-immuno assay
T1 sequence (P05979 whole entry): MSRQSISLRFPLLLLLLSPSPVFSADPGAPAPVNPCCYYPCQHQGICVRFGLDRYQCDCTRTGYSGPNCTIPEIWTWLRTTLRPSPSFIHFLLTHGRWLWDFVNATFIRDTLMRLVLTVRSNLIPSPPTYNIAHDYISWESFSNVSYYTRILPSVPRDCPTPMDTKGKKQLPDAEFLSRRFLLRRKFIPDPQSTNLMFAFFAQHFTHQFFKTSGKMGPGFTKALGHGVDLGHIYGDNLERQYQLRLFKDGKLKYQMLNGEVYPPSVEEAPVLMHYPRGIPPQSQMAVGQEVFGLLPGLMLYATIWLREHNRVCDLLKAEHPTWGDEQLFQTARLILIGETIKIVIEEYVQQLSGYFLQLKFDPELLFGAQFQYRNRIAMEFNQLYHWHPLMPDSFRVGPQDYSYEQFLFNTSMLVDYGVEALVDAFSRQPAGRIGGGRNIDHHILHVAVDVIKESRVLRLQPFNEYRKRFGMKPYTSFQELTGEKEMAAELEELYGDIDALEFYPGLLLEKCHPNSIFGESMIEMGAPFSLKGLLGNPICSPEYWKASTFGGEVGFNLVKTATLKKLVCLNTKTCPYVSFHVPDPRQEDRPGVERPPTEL

Row | Structure (SMILES) | inhibition in vivo at 10 mg/kg (Rattus norvegicus [1]) [%] | Activity (Mus musculus) [%] | UI (Rattus norvegicus [2]) | MDA content at 30 mg/kg (Gastric mucosa) [nmol MDA/100 mg tissue] | IC50 [3] [µM]
1 | CC(=O)Oc1ccccc1-c1nnc(CCC(=O)c2ccc(-c3ccccc3)cc2)o1 | 43.7 | 56.3 | 0.7 | 5.8 | 
2 | Cc1ccc(-c2nnc(CCC(=O)c3ccc(-c4ccccc4)cc3)o2)cc1 | 50 | 45.1 | 0.5 | 5.8 | 
3 | COc1ccc(-c2nnc(CCC(=O)c3ccc(-c4ccccc4)cc3)o2)cc1OC | 62.5 | 57.3 |  | 4.9 | 54.1
4 | O=C(CCc1nnc(-c2ccccc2)o1)c1ccc(-c2ccccc2)cc1 | 43.7 | 51.3 | 0.4 | 4.3 | 
5 | O=C(CCc1nnc(-c2ccccc2Cl)o1)c1ccc(-c2ccccc2)cc1 | 46.8 | 66.1 | 0.5 | 5.7 | 
6 | O=C(CCc1nnc(-c2ccc(Cl)cc2)o1)c1ccc(-c2ccccc2)cc1 | 53.1 | 61.9 | 0.6 | 5.8 | 
7 | O=C(CCc1nnc(Cc2ccccc2)o1)c1ccc(-c2ccccc2)cc1 | 50 | 54.1 | 0.5 | 5.8 | 
8 | O=C(CCc1nnc(COc2ccccc2)o1)c1ccc(-c2ccccc2)cc1 | 53.1 | 55.8 | 0.6 | 5.8 | 
9 | COc1ccc(-c2nnc(CCC(=O)c3ccc(-c4ccccc4)cc3)o2)cc1 | 59.4 | 51.3 |  | 6.1 | 52.3
10 | O=C(CCc1nnc(-c2ccc(F)cc2)o1)c1ccc(-c2ccccc2)cc1 | 53.1 | 72.5 | 0.6 | 4.6 | 
11 | O=C(CCc1nnc(COc2ccc3ccccc3c2)o1)c1ccc(-c2ccccc2)cc1 | 59.4 | 68.6 |  | 5.9 | 48.4
12 | O=C(CCc1nnc(-c2ccc([N+](=O)[O-])cc2)o1)c1ccc(-c2ccccc2)cc1 | 56.2 | 45.8 |  | 4.3 | 42.6
13 | O=C(O)Cc1ccccc1Nc1c(Cl)cccc1Cl [DICLOFENAC] | 65.6 | 70.3 |  | 8.9 | 
14 | O=C(O)CCC(=O)c1ccc(-c2ccccc2)cc1 [FENBUFEN] | 56.3 | 54.1 |  | 6.8 | 3.9
